Results published in ChEMBL document CHEMBL6083205, “A comprehensive apoptotic assessment of niloticin in cervical cancer cells: a tirucallane-type triterpenoid from Aphanamixis polystachya (Wall.) Parker” (RSC Med Chem, 2024).
Active and inactive are the calls of the source. No cut-off for these calls is given here.

Columns and labels:
HeLa [1] = test: Induction of cell cycle arrest in human HeLa cells assessed as proportion of cell accumulation at G1 phase at 7 uM by propidium iodide staining based flow cytometry (reference value: 67.7%); type: functional
HeLa [2] = test: Induction of cell cycle arrest in human HeLa cells assessed as proportion of cell accumulation at G1 phase at 11 uM by propidium iodide staining based flow cytometry (reference value: 67.7%); type: functional
HeLa [3] = test: Induction of mitochondrial membrane potential depolarization in human HeLa cells assessed as increase in JC-1 monomers by measuring increase in green fluorescence intensity at 7 to 11 uM incubated for 24 hrs by JC-1 staining based fluorescence microscopic analysis; type: functional, cell-based; conditions: dose 7-11 µM
Method in brief: (§1)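 HeLa treated for 24 h, then stained with JC-1 dye; red aggregate and green monomer fluorescence imaged on inverted microscope with FITC filter; aggregate-to-monomer ratio calculated relative to control; mean ± SD; scale bar 50 μm.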

A549 = test: Antiproliferative activity against human A549 cells assessed as inhibition of cell growth incubated for 24 hrs by MTT assay; type: functional, cell-based; conditions: A549, 24 h
Method in brief: (§2)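 Cells kept in DMEM with 10% FBS and 1% antibiotic-antimycotic at 37 °C and 5% CO2. Seeded at 8 × 10^3 cells per 100 μL and left 24 h, then exposed 24 h to 5, 10, 20, 50 or 100 μM. MTT at 0.5 mg/mL in HBSS was added for 2–4 h at 37 °C in the dark. Formazan was dissolved in DMSO, A570 was read, and IC50 was derived.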

HeLa [4] = test: Induction of apoptosis in human HeLa cells assessed as DNA fragmentation at 7 to 11 uM incubated for 24 hrs by ethidium bromide staining based agarose gel electrophoresis analysis; type: functional, cell-based; conditions: dose 7-11 µM
Method in brief: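 HeLa treated at 7 and 11 μM; genomic DNA isolated by kit, quantified by nanodrop and normalised; run on 0.8% agarose at 80 V, stained with ethidium bromide; laddering imaged by gel documentation.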

HeLa [5] = test: Antimetastatic activity in human HeLa cells assessed as inhibition of cell migration at 3 to 6 uM measured after 24 to 48 hrs by scratch wound assay; type: functional, cell-based; conditions: dose 3-6 µM, time 24-48 hrs
Method in brief: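 HeLa monolayer formed 24 h after seeding, scratched with a pipette tip and washed with PBS; treated at 3 and 6 μM, untreated cells as control; wound imaged at 0, 24 and 48 h; percentage wound closure/area measured by image analysis.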

HeLa [6] = test: Induction of apoptosis in human HeLa cells assessed as proportion of viable cells at 11 uM by AnnexinV-FITC/PI staining based FACS analysis (reference value: 77.7%); type: functional
HeLa [7] = test: Induction of cell cycle arrest in human HeLa cells assessed as downregulation of Cdc25 protein expression at 7 to 11 uM by western blot analysis; type: functional, cell-based; conditions: dose 7-11 µM
Method in brief: (§3)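 Protein extracted from treated and untreated HeLa, BCA-quantified and normalised; SDS-PAGE, PVDF transfer, 5% skim milk block; primary antibodies 18 h at 4 °C, HRP secondary; chemiluminescent detection of Cdk-2, cyclin A2, cyclin B1, Cdc-25 with β-actin loading control.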

HeLa [8] = test: Inhibition of colony formation in human HeLa cells assessed as decrease in number of colonies formed at 3 to 6 uM incubated for 9 days by crystal violet staining based microscopic analysis; type: functional, cell-based; conditions: dose 3-6 µM, time 9.0 day
Method in brief: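 HeLa seeded at 1 × 10^3 cells in 6-well plates; after attachment treated at 3 and 6 μM and grown 9 days at 37 °C; fixed in 70% methanol, stained with 0.3% crystal violet, PBS-washed; colonies imaged and counted by image analysis.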

HeLa [9] = test: Induction of apoptosis in human HeLa cells assessed as fold increase in caspase-3 activation at 7 to 11 uM by fluorometric assay relative to control; type: functional; conditions: dose 7-11 µM
Method in brief: (§4)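 HeLa seeded at 3 × 10^6 in 6-well plates, treated at 7 and 11 μM; caspase-3, -8 and -9 activity each measured by fluorometric kit per manufacturer's protocol; fluorescence read at ex 400 nm / em 505 nm; fold change versus control; mean ± SD.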

HeLa [10] = test: Induction of apoptosis in human HeLa cells assessed as increase in number of cells with condensed nucleic acids at 7 to 11 uM incubated for 24 hrs by Hoechst 33342 staining based fluorescence light microscopy; type: functional, cell-based; conditions: dose 7-11 µM
Method in brief: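 HeLa, 7 × 10^3 cells/well, treated 24 h at 7 and 11 μM; stained with Hoechst 33342 (1 μg mL−1 in PBS); condensed nuclei imaged through DAPI filter on inverted fluorescence microscope.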

HeLa [11] = test: Induction of cell cycle arrest in human HeLa cells assessed as proportion of cell accumulation at S phase at 7 uM by propidium iodide staining based flow cytometry (reference value: 15.9%); type: functional
HeLa [12] = test: Induction of apoptosis in human HeLa cells assessed as proportion of viable cells at 7 uM by AnnexinV-FITC/PI staining based FACS analysis (reference value: 77.7%); type: functional
HeLa [13] = test: Induction of cell cycle arrest in human HeLa cells assessed as proportion of cell accumulation at G2 phase at 11 uM by propidium iodide staining based flow cytometry (reference value: 8.7%); type: functional
HeLa [14] = test: Induction of apoptosis in human HeLa cells assessed as DNA fragmentation by measuring CH-deformation with enhanced peak at 1420 to 1440 cm^-1 at 7 to 11 uM incubated for 24 hrs by surface-enhanced Raman spectroscopic analysis; type: functional, cell-based; conditions: dose 7-11 µM
Method in brief: (§5)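 DNA isolated from control and 7 or 11 μM-treated HeLa, mixed 8:2 with 40–45 nm gold nanoparticles as SERS substrate, 10 min incubation; confocal Raman with 633 nm laser at 5 mW, 600 g/mm grating, 3 cm−1 resolution, 3 accumulations of 5 s integration.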

HeLa [15] = test: Induction of mitochondrial membrane potential depolarization in human HeLa cells assessed as decrease in JC-1 aggregate to monomer ratio at 7 to 11 uM incubated for 24 hrs by JC-1 staining based fluorescence microscopic analysis; type: functional, cell-based; conditions: dose 7-11 µM; method in brief: as §1
HeLa [16] = test: Induction of apoptosis in human HeLa cells assessed as proportion of early apoptotic cells at 7 uM by AnnexinV-FITC/PI staining based FACS analysis (reference value: 4.5%); type: functional
HeLa [17] = test: Induction of cell cycle arrest in human HeLa cells assessed as proportion of cell accumulation at subG0 phase at 11 uM by propidium iodide staining based flow cytometry (reference value: 7.6%); type: functional
HeLa [18] = test: Induction of cell cycle arrest in human HeLa cells assessed as proportion of cell accumulation at G2 phase at 7 uM by propidium iodide staining based flow cytometry (reference value: 8.7%); type: functional
HeLa [19] = test: Induction of apoptosis in human HeLa cells assessed as proportion of early apoptotic cells at 11 uM by AnnexinV-FITC/PI staining based FACS analysis (reference value: 4.5%); type: functional
HeLa [20] = test: Induction of apoptosis in human HeLa cells assessed as proportion of necrotic cells at 11 uM by AnnexinV-FITC/PI staining based FACS analysis (reference value: 3.4%); type: functional
SiHa = test: Antiproliferative activity against human SiHa cells assessed as inhibition of cell growth incubated for 24 hrs by MTT assay; type: functional, cell-based
Method in brief: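 Cervical squamous carcinoma cells were seeded at 8 × 10^3 cells per 100 μL and incubated 24 h before compound was added (5–100 μM). After 24 h exposure, cells were washed and given 0.5 mg/mL MTT in HBSS for 2–4 h at 37 °C in the dark. Formazan was solubilised in DMSO, absorbance read at 570 nm, and IC50 determined.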

HeLa [21] = test: Induction of apoptosis in human HeLa cells assessed as proportion of late apoptotic cells at 7 uM by AnnexinV-FITC/PI staining based FACS analysis (reference value: 14.5%); type: functional
HeLa [22] = test: Induction of apoptosis in human HeLa cells assessed as increase in caspase-9 activation at 7 to 11 uM by fluorometric assay; type: functional, cell-based; conditions: dose 7-11 µM; method in brief: as §4
HeLa [23] = test: Induction of cell cycle arrest in human HeLa cells assessed as proportion of cell accumulation at S phase at 11 uM by propidium iodide staining based flow cytometry (reference value: 15.9%); type: functional
HeLa [24] = test: Induction of apoptosis in human HeLa cells assessed as cells with impaired membrane by measuring increase in pink colour intensity at 7 to 11 uM by APOP staining based microscopy; type: functional, cell-based; conditions: dose 7-11 µM
Method in brief: (§6)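 HeLa exposed to 7 and 11 μM versus untreated control; live/dead staining either with acridine orange–ethidium bromide dual stain (fluorescence, FITC filter) or with APOPercentage dye (pink uptake, brightfield); imaged on inverted microscope.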

HeLa [25] = test: Induction of cell cycle arrest in human HeLa cells assessed as downregulation of Cyclin A2 protein expression at 7 to 11 uM by western blot analysis; type: functional, cell-based; conditions: dose 7-11 µM; method in brief: as §3
HeLa [26] = test: Induction of apoptosis in human HeLa cells assessed as proportion of necrotic cells at 7 uM by AnnexinV-FITC/PI staining based FACS analysis (reference value: 3.4%); type: functional
HeLa [27] = test: Antimetastatic activity in human HeLa cells assessed as downregulation of Ki67 expression at 3 to 6 uM incubated for 24 hrs by DAPI staining based immunofluorescence analysis; type: functional, cell-based; conditions: dose 3-6 µM
Method in brief: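 HeLa, 7 × 10^3 cells/well, treated at two concentrations for 24 h; fixed in 4% paraformaldehyde 15–30 min at 37 °C, permeabilised with 0.1% Triton-X 10 min, blocked in 5% BSA/PBST 1 h; Ki67 primary antibody overnight, then secondary antibody and DAPI counterstain; fluorescence microscopy imaging, fluorescence intensity quantified; mean ± SD.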

HeLa [28] = test: Induction of apoptosis in human HeLa cells assessed as DNA fragmentation by measuring less intense peak for deoxyribose variation (1460-65 cm^-1) at 7 to 11 uM incubated for 24 hrs by surface-enhanced Raman spectroscopic analysis; type: functional, cell-based; conditions: dose 7-11 µM; method in brief: as §5
HeLa [29] = test: Induction of cell cycle arrest in human HeLa cells assessed as downregulation of Cdk2 protein expression at 7 to 11 uM by western blot analysis; type: functional, cell-based; conditions: dose 7-11 µM; method in brief: as §3
[30] = Cytotoxicity against human MCF-10A cells assessed as inhibition of cell growth incubated for 24 hrs by MTT assay; type: toxicity, cell-based
Method in brief: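 Non-tumorigenic breast epithelial line grown in MEGM with 5% horse serum at 37 °C and 5% CO2. Plated at 8 × 10^3 cells per well and treated 24 h later for 24 h at 5–100 μM. MTT (0.5 mg/mL in HBSS) was applied for 2–4 h at 37 °C in the dark, then DMSO. Read at 570 nm for IC50.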

PANC-1 = test: Antiproliferative activity against human PANC-1 cells assessed as inhibition of cell growth incubated for 24 hrs by MTT assay; type: functional, cell-based; conditions: PANC-1, 24 h; method in brief: as §2
HeLa [31] = test: Induction of cell cycle arrest in human HeLa cells assessed as downregulation of Cyclin B1 protein expression at 7 to 11 uM by western blot analysis; type: functional, cell-based; conditions: dose 7-11 µM; method in brief: as §3
HeLa [32] = test: Induction of apoptosis in human HeLa cells assessed as cells with compromised membrane by measuring increase in red fluorescence intensity at 7 to 11 uM by acridine orange/ethidium bromide dual staining based fluorescence microscopy; type: functional, cell-based; conditions: dose 7-11 µM; method in brief: as §6
HeLa [33] = test: Induction of apoptosis in human HeLa cells assessed as proportion of late apoptotic cells at 11 uM by AnnexinV-FITC/PI staining based FACS analysis (reference value: 14.5%); type: functional
HeLa [34] = test: Induction of apoptosis in human HeLa cells assessed as increase in caspase-8 activation at 7 to 11 uM by fluorometric assay; type: functional, cell-based; conditions: dose 7-11 µM; method in brief: as §4
HeLa [35] = test: Antiproliferative activity against human HeLa cells assessed as inhibition of cell growth incubated for 24 hrs by MTT assay; type: functional, cell-based; method in brief: as §2
MDA-MB-231 = test: Antiproliferative activity against human MDA-MB-231 cells assessed as inhibition of cell growth incubated for 24 hrs by MTT assay; type: functional, cell-based; conditions: MDA-MB-231, 24 h; method in brief: as §2
HeLa [36] = test: Induction of cell cycle arrest in human HeLa cells assessed as proportion of cell accumulation at subG0 phase at 7 uM by propidium iodide staining based flow cytometry (reference value: 7.6%); type: functional

C[C@@H](C[C@@H](O)[C@@H]1OC1(C)C)[C@@H]1CC[C@]2(C)C3=CC[C@H]4C(C)(C)C(=O)CC[C@]4(C)[C@H]3CC[C@@]12C
Activity (HeLa [1]): 64%
Activity (HeLa [2]): 44.1%
Activity (HeLa [3]): Active
IC50 (A549): 30.6 µM
Activity (HeLa [4]): Active
Activity (HeLa [5]): Active
Activity (HeLa [6]): 29.6%
Activity (HeLa [7]): Active
inhibition (HeLa [8]): Dose-dependent-effect
fold change (FC) (HeLa [9]): 3
Activity (HeLa [10]): Active
Activity (HeLa [11]): 4.9%
Activity (HeLa [12]): 38.3%
Activity (HeLa [13]): 6.2%
Activity (HeLa [14]): Active
Activity (HeLa [15]): Active
Activity (HeLa [16]): 50.9%
Activity (HeLa [17]): 39.5%
Activity (HeLa [18]): 5.4%
Activity (HeLa [19]): 15.8%
Activity (HeLa [20]): 4.5%
IC50 (SiHa): 16.2 µM
Activity (HeLa [21]): 10.1%
Activity (HeLa [22]): Active
Activity (HeLa [23]): 9.8%
Activity (HeLa [24]): Active
Activity (HeLa [25]): Active
Activity (HeLa [26]): 0.7%
Activity (HeLa [27]): Active
Activity (HeLa [28]): Active
Activity (HeLa [29]): Active
IC50 at 24 h [30]: 83.3 µM
IC50 (PANC-1): 16.5 µM
Activity (HeLa [31]): Active
Activity (HeLa [32]): Active
Activity (HeLa [33]): 50.1%
Activity (HeLa [34]): Active
IC50 (HeLa [35]): 11.7 µM
IC50 (MDA-MB-231): 23.9 µM
Activity (HeLa [36]): 25.6%
